Test results published in ChEMBL document CHEMBL3593210, “Pentamidine analogs as inhibitors of [(3)H]MK-801 and [(3)H]ifenprodil binding to rat brain NMDA receptors” (Bioorg Med Chem, 2015).

Legend:
Glutamate NMDA receptor [1] = test: Displacement of [3H]-MK-801 from rat cortical membranes NMDA receptor by beta counting analysis in absence of spermine
Procedure, shortened: (§1)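 Membranes from rat frontoparietal cortex and hippocampus, prepared in 50 mM Tris acetate pH 7.0. 5 nM [3H]MK-801 was incubated with membranes (~1 mg wet tissue) for 3 h at 23 °C in 10 mM Tris acetate pH 7.0 with 10 µM glutamate and glycine, in triplicate, with or without 30 µM spermine. Compounds were tested at 3–4 concentrations. Nonspecific binding was set with 100 µM (S)-ketamine. Bound ligand was filtered and scintillation-counted. Spermine sensitivity = IC50 (with spermine)/IC50 (without).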

Glutamate NMDA receptor [2] = test: Displacement of [3H]-MK-801 from rat cortical membranes NMDA receptor by beta counting analysis in presence of 30 uM spermine; procedure, shortened: as §1
[3] = molecular target: Glutamate NMDA receptor (Rattus norvegicus) (UniProt P35439+Q00959+Q00960+Q00961+Q62645+Q8VHN2+Q9R1M7); test: Ratio of IC50 for displacement of [3H]-MK-801 from rat cortical membranes NMDA receptor in presence of 30 uM spermine to IC50 for displacement of [3H]-MK-801 from rat cortical membranes NMDA receptor in absence of 30 spermine; procedure, shortened: as §1
Glutamate NMDA receptor [4] = test: Displacement of [3H]-ifenprodil from rat cortical membranes NMDA receptor by beta counting analysis in absence of spermine

N=C(NCCO)c1ccc(N2CCCN(c3ccc(/C(N)=N/CCO)cc3)CC2)cc1
IC50 (Glutamate NMDA receptor [1]): 9.44 µM | IC50 (Glutamate NMDA receptor [2]): 324 µM | Ratio IC50 [3]: 35.7

N=C(N)c1ccc(NC(=O)CCCCCC(=O)Nc2ccc(C(=N)N)cc2)cc1
IC50 (Glutamate NMDA receptor [1]): > 1000 µM | IC50 (Glutamate NMDA receptor [2]): > 1000 µM

CCN(CCN(CC)c1ccc(C(=N)N)cc1)c1ccc(C(=N)N)cc1
IC50 (Glutamate NMDA receptor [1]): 1.14 µM | IC50 (Glutamate NMDA receptor [2]): 13.8 µM | Ratio IC50 [3]: 11.8 | IC50 (Glutamate NMDA receptor [4]): 9.16 µM

N=C(N)c1ccc(OCCCOc2ccc(C(=N)N)cc2)cc1 [PROPAMIDINE]
IC50 (Glutamate NMDA receptor [1]): 5.54 µM

N=C(N)c1ccc(NC(=O)CCCCC(=O)Nc2ccc(C(=N)N)cc2)cc1
IC50 (Glutamate NMDA receptor [1]): 165 µM | IC50 (Glutamate NMDA receptor [2]): 437 µM | Ratio IC50 [3]: 3.46

N=C(N)c1ccc(NC(=O)c2ccc(C(=O)Nc3ccc(C(=N)N)cc3)cc2)cc1
IC50 (Glutamate NMDA receptor [1]): 53.9 µM | IC50 (Glutamate NMDA receptor [2]): 52.9 µM | Ratio IC50 [3]: 0.96

N=C(N)c1ccc(OCCCCOc2ccc(C(=N)N)cc2)cc1
IC50 (Glutamate NMDA receptor [1]): 17.7 µM

N=C(NCCCO)c1ccc(N2CCCN(c3ccc(/C(N)=N/CCCO)cc3)CC2)cc1
IC50 (Glutamate NMDA receptor [1]): 41.2 µM | IC50 (Glutamate NMDA receptor [2]): 427 µM | Ratio IC50 [3]: 9.72

CN(CCCN(C)c1ccc(C(=N)N)cc1)c1ccc(C(=N)N)cc1
IC50 (Glutamate NMDA receptor [1]): 1.84 µM | IC50 (Glutamate NMDA receptor [2]): 24.7 µM | Ratio IC50 [3]: 14.7 | IC50 (Glutamate NMDA receptor [4]): 31.2 µM

N=C(N)c1ccc(C(=O)NCCCNC(=O)c2ccc(C(=N)N)cc2)cc1
IC50 (Glutamate NMDA receptor [1]): > 1000 µM | IC50 (Glutamate NMDA receptor [2]): > 1000 µM

NCCCCCCCCCCCCN
IC50 (Glutamate NMDA receptor [2]): 245 µM | Ratio IC50 [3]: 32.9 | IC50 (Glutamate NMDA receptor [4]): 960 µM

NC(N)=NCCCCN=C(N)N [ARCAINE]
IC50 (Glutamate NMDA receptor [1]): 4.6 µM | IC50 (Glutamate NMDA receptor [2]): 196 µM | IC50 (Glutamate NMDA receptor [4]): 24.4 µM

N=C(N)c1ccc(-c2ccc(-c3ccc(C(=N)N)s3)s2)s1
IC50 (Glutamate NMDA receptor [1]): 5.34 µM | IC50 (Glutamate NMDA receptor [2]): 6.76 µM | Ratio IC50 [3]: 1.5

N=C(NC1CCCC1)c1ccc(N2CCCN(c3ccc(C(=N)NC4CCCC4)cc3)CC2)cc1
IC50 (Glutamate NMDA receptor [1]): 8.13 µM | IC50 (Glutamate NMDA receptor [2]): 85.7 µM | Ratio IC50 [3]: 10.6

N=C(N)c1ccc(C(=O)NCCCCCCNC(=O)c2ccc(C(=N)N)cc2)cc1
IC50 (Glutamate NMDA receptor [1]): 266 µM | IC50 (Glutamate NMDA receptor [2]): 1210 µM | Ratio IC50 [3]: 4.59

N=C(N)c1ccc(NC(=O)CCCCCCCCCCC(=O)Nc2ccc(C(=N)N)cc2)cc1
IC50 (Glutamate NMDA receptor [1]): 9.63 µM | IC50 (Glutamate NMDA receptor [2]): 27.7 µM | Ratio IC50 [3]: 2.98

N=C(N)c1ccc(C(=O)Nc2cccc(NC(=O)c3ccc(C(=N)N)cc3)n2)cc1
IC50 (Glutamate NMDA receptor [1]): 125 µM | IC50 (Glutamate NMDA receptor [2]): 233 µM | Ratio IC50 [3]: 1.85

N=C(N)c1ccc(C(=O)NCCCCCNC(=O)c2ccc(C(=N)N)cc2)cc1
IC50 (Glutamate NMDA receptor [1]): 688 µM | IC50 (Glutamate NMDA receptor [2]): > 1000 µM

N=C(NC1CC1)c1ccc(N2CCN(c3ccc(C(=N)NC4CC4)cc3)CC2)cc1
IC50 (Glutamate NMDA receptor [1]): 19.4 µM | IC50 (Glutamate NMDA receptor [2]): 466 µM | Ratio IC50 [3]: 21.8

N=C(N)c1ccc(NCCCCCCNc2ccc(C(=N)N)cc2)cc1
IC50 (Glutamate NMDA receptor [1]): 4.37 µM | IC50 (Glutamate NMDA receptor [2]): 23.9 µM | Ratio IC50 [3]: 5.26

N=C(N)c1ccc(NCCCCNc2ccc(C(=N)N)cc2)cc1
IC50 (Glutamate NMDA receptor [1]): 4.55 µM | IC50 (Glutamate NMDA receptor [2]): 84.2 µM | Ratio IC50 [3]: 17.2

N=C(N)c1ccc(-c2ccc(-c3ccc(C(=N)N)cc3)s2)cc1
IC50 (Glutamate NMDA receptor [1]): 6.68 µM | IC50 (Glutamate NMDA receptor [2]): 17.7 µM | Ratio IC50 [3]: 2.61

CCCC/N=C(/N)c1ccc(N2CCN(c3ccc(/C(N)=N\CCCC)cc3)CC2)cc1
IC50 (Glutamate NMDA receptor [1]): 10.3 µM | IC50 (Glutamate NMDA receptor [2]): 139 µM | Ratio IC50 [3]: 16

CC(C)NC(=N)c1ccc(NC(=O)c2ccc(C(=O)Nc3ccc(C(=N)NC(C)C)cc3)o2)cc1
IC50 (Glutamate NMDA receptor [1]): 10.6 µM | IC50 (Glutamate NMDA receptor [2]): 174 µM | Ratio IC50 [3]: 16.9

N=C(N)c1ccc(NCCCCCCCCNc2ccc(C(=N)N)cc2)cc1
IC50 (Glutamate NMDA receptor [1]): 7.26 µM | IC50 (Glutamate NMDA receptor [2]): 31.1 µM | Ratio IC50 [3]: 4.37

N=C(N)c1ccc(NC(=O)CCCCCCCC(=O)Nc2ccc(C(=N)N)cc2)cc1
IC50 (Glutamate NMDA receptor [1]): 26.5 µM | IC50 (Glutamate NMDA receptor [2]): 111 µM | Ratio IC50 [3]: 4.25

CC(C)/N=C(\N)c1ccc(N2CCCN(c3ccc(/C(N)=N/C(C)C)cc3)CC2)cc1
IC50 (Glutamate NMDA receptor [1]): 17.7 µM | IC50 (Glutamate NMDA receptor [2]): 389 µM | Ratio IC50 [3]: 25.3

N=C(N)c1ccc(-c2ccc(-c3ccc(C(=N)N)cc3)o2)cc1 [FURAMIDINE]
IC50 (Glutamate NMDA receptor [1]): 4.23 µM | IC50 (Glutamate NMDA receptor [2]): 7.48 µM | Ratio IC50 [3]: 2.37

N=C(N)c1ccc(-c2ccc(-c3nc4ccc(C(=N)N)cc4[nH]3)s2)cc1
IC50 (Glutamate NMDA receptor [1]): 3.21 µM | IC50 (Glutamate NMDA receptor [2]): 13.4 µM | Ratio IC50 [3]: 4.14

N=C(N)c1ccc(C(=O)NCCCCNC(=O)c2ccc(C(=N)N)cc2)cc1
IC50 (Glutamate NMDA receptor [1]): > 1000 µM | IC50 (Glutamate NMDA receptor [2]): > 1000 µM

c1cc(N2CCN(c3ccc(C4=NCCN4)cc3)CC2)ccc1C1=NCCN1
IC50 (Glutamate NMDA receptor [1]): 6.43 µM | IC50 (Glutamate NMDA receptor [2]): 106 µM | Ratio IC50 [3]: 15.1

N=C(N)c1ccc(-c2ccc(-c3ccc(-c4ccc(C(=N)N)cc4)nc3)cn2)cc1
IC50 (Glutamate NMDA receptor [1]): 26.8 µM | IC50 (Glutamate NMDA receptor [2]): 30 µM | Ratio IC50 [3]: 1.24

CC(C)/N=C(/N)c1ccc(N2CCN(c3ccc(/C(N)=N\C(C)C)cc3)CC2)cc1
IC50 (Glutamate NMDA receptor [1]): 21.4 µM | IC50 (Glutamate NMDA receptor [2]): 544 µM | Ratio IC50 [3]: 32.9

N=C(NC1CCCC1)c1ccc(N2CCN(c3ccc(C(=N)NC4CCCC4)cc3)CC2)cc1
IC50 (Glutamate NMDA receptor [1]): 9.25 µM | IC50 (Glutamate NMDA receptor [2]): 159 µM | Ratio IC50 [3]: 19.3

N=C(N)c1ccc(NC(=O)c2ccc(C(=O)Nc3ccc(C(=N)N)cc3)o2)cc1
IC50 (Glutamate NMDA receptor [1]): 152 µM | IC50 (Glutamate NMDA receptor [2]): 153 µM | Ratio IC50 [3]: 1.01

N=C(N)c1ccc(NCCCCCCCNc2ccc(C(=N)N)cc2)cc1
IC50 (Glutamate NMDA receptor [1]): 4.67 µM | IC50 (Glutamate NMDA receptor [2]): 25.4 µM | Ratio IC50 [3]: 5.37

N=C(N)c1ccc(-c2ccc(-c3ccc(-c4ccc(C(=N)N)o4)s3)s2)o1
IC50 (Glutamate NMDA receptor [1]): 5.01 µM | IC50 (Glutamate NMDA receptor [2]): 11.7 µM | Ratio IC50 [3]: 4.26

N=C(N)c1ccc(NC(=O)CCCCCCCCC(=O)Nc2ccc(C(=N)N)cc2)cc1
IC50 (Glutamate NMDA receptor [1]): 15.7 µM | IC50 (Glutamate NMDA receptor [2]): 62.6 µM | Ratio IC50 [3]: 4.07

c1cc(N2CCCN(c3ccc(C4=NCCN4)cc3)CC2)ccc1C1=NCCN1
IC50 (Glutamate NMDA receptor [1]): 3.03 µM | IC50 (Glutamate NMDA receptor [2]): 92.2 µM | Ratio IC50 [3]: 30.1

CC/N=C(\N)c1ccc(-c2ccc(-c3ccc(/C(N)=N/CC)cc3)o2)cc1
IC50 (Glutamate NMDA receptor [1]): 12.2 µM | IC50 (Glutamate NMDA receptor [2]): 30.7 µM | Ratio IC50 [3]: 2.56

N=C(N)NCCCCNC(=N)N
Ratio IC50 [3]: 33.6

C/N=C(\N)c1ccc(-c2ccc(-c3ccc(/C(N)=N/C)cc3)o2)cc1
IC50 (Glutamate NMDA receptor [1]): 6.97 µM | IC50 (Glutamate NMDA receptor [2]): 24 µM | Ratio IC50 [3]: 3.47

CCCNC(=N)c1ccc(N2CCN(c3ccc(C(=N)NCCC)cc3)CC2)cc1
IC50 (Glutamate NMDA receptor [1]): 15.9 µM | IC50 (Glutamate NMDA receptor [2]): 371 µM | Ratio IC50 [3]: 21.8

N=C(NC1CC1)c1ccc(N2CCCN(c3ccc(C(=N)NC4CC4)cc3)CC2)cc1
IC50 (Glutamate NMDA receptor [1]): 11.2 µM | IC50 (Glutamate NMDA receptor [2]): 212 µM | Ratio IC50 [3]: 19.9

N=C(N)c1ccc(NC(=O)c2cccc(C(=O)Nc3ccc(C(=N)N)cc3)c2)cc1
IC50 (Glutamate NMDA receptor [1]): 42.3 µM | IC50 (Glutamate NMDA receptor [2]): 36.7 µM | Ratio IC50 [3]: 0.97

N=C(N)c1ccc(-c2ccc(-c3ccc(C(=N)N)cc3)c(F)c2)cc1
IC50 (Glutamate NMDA receptor [1]): 9.9 µM | IC50 (Glutamate NMDA receptor [2]): 34.2 µM | Ratio IC50 [3]: 4.63

CC(C)(C)/N=C(\N)c1ccc(N2CCCN(c3ccc(/C(N)=N/C(C)(C)C)cc3)CC2)cc1
IC50 (Glutamate NMDA receptor [1]): 34.6 µM | IC50 (Glutamate NMDA receptor [2]): 562 µM | Ratio IC50 [3]: 16.8

CCCCNC(=N)c1ccc(N2CCCN(c3ccc(C(=N)NCCCC)cc3)CC2)cc1
IC50 (Glutamate NMDA receptor [1]): 9.94 µM | IC50 (Glutamate NMDA receptor [2]): 103 µM | Ratio IC50 [3]: 11.2

c1cc(N2CCN(c3ccc(C4=NCCCN4)cc3)CC2)ccc1C1=NCCCN1
IC50 (Glutamate NMDA receptor [1]): 23.8 µM | IC50 (Glutamate NMDA receptor [2]): 264 µM | Ratio IC50 [3]: 13.6

c1cc(N2CCCN(c3ccc(C4=NCCCN4)cc3)CC2)ccc1C1=NCCCN1
IC50 (Glutamate NMDA receptor [1]): 12.8 µM | IC50 (Glutamate NMDA receptor [2]): 143 µM | Ratio IC50 [3]: 11.7

N=C(N)c1ccc(NC(=O)CCCCCCC(=O)Nc2ccc(C(=N)N)cc2)cc1
IC50 (Glutamate NMDA receptor [1]): 22.9 µM | IC50 (Glutamate NMDA receptor [2]): 170 µM | Ratio IC50 [3]: 7.25
